Blank lines part the entries; values can stand above or below the molecule they belong to. Square brackets hold non-standard residues; d marks the D form. Peptide text beside a SMILES is read from it. * marks the point of attachment. AMC = Cc1cc(=O)oc2cc(N*)ccc12; Pip = O=C(O)[C@@H]1CCCCN1; Cbz = O=C(OCc1ccccc1)*; AEEA = NCCOCCOCC(=O)O
Legend:
DPPIV [1] = target: T1, DPPIV (Homo sapiens, UniProt P27487); experiment: Kinetics of fluorogenic substrate cleavage by DPPIV; assay type: biochemical
APCE [2] = target: T2, APCE (Homo sapiens, UniProt Q12884); experiment: Kinetics of fluorogenic substrate cleavage by APCE; assay type: biochemical; details: for kcat, APCE / Km: pH 7.5, 22 °C, 20 min; for Km: read-out: Km, APCE
T2 sequence (Q12884 24-760 limits assumed): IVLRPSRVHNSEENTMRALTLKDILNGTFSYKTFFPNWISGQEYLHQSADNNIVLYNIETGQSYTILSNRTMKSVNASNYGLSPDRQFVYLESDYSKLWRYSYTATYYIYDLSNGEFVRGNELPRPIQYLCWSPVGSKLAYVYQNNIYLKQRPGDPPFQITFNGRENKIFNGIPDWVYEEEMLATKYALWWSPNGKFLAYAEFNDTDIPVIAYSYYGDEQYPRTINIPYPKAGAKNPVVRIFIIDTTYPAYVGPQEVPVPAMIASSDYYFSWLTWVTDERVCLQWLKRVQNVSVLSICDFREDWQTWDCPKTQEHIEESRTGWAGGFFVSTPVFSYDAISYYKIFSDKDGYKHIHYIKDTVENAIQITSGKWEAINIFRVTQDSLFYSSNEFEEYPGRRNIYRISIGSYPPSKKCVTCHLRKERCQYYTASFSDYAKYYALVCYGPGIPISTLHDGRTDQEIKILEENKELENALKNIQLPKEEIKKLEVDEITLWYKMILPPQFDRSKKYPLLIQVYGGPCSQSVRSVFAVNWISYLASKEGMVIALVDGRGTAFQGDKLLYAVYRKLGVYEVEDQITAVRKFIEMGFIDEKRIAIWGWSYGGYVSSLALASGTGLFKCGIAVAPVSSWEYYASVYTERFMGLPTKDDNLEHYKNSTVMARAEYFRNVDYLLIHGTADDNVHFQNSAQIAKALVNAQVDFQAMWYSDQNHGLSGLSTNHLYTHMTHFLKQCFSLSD

APCE [3] = target: T2, APCE; experiment: Cleavage of inhibitor by APCE during incubation; assay type: biochemical; details: for hydrolysis of inhibitor by APCE: lengthy incubations with APCE
APCE [4] = target: T2, APCE; experiment: APCE inhibition, fluorogenic substrate Z-Gly-Pro-AMC; assay type: biochemical; details: for inhibitory effect on APCE: result in words
Method in brief: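 Human-plasma-purified APCE in 25 mM sodium phosphate, pH 7.5, with 1.0 mM EDTA and 4% methanol; 20 min at 22 °C. Z-Gly-Pro-AMC at five concentrations (10–500 μM range) crossed with four inhibitor concentrations around the expected Ki. Released AMC followed over time (ex 360/em 460 nm) against an AMC standard curve. Competitive mode set by Lineweaver–Burk; Ki from competitive-equation fit, best fit ± standard error.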

[5] = system: CSCC[C@H](N)C(=O)N[C@@H](CCC(=O)O)C(=O)N1CCC[C@H]1C(=O)N[C@@H](CC(C)C)C(=O)NCC(=O)N[C@@H](CCCNC(=N)N)C(=O)N[C@@H](CCC(N)=O)C(=O)N[C@@H](CC(C)C)C(=O)N[C@H](C(=O)N[C@@H](CO)C(=O)NCC(=O)N1CCC[C@H]1C(=O)Nc1ccc2c(C)cc(=O)oc2c1)[C@@H](C)O; experiment: Kinetics of fluorogenic substrate cleavage by APCE; assay type: biochemical, human; details: other: pH 7.5, 22 °C, 20 min
[6] = system: CSCC[C@H](N)C(=O)N[C@@H](CCC(=O)O)C(=O)N1CCC[C@H]1C(=O)N[C@@H](CC(C)C)C(=O)NCC(=O)N[C@@H](Cc1c[nH]c2ccccc12)C(=O)N[C@@H](CCC(N)=O)C(=O)N[C@@H](CC(C)C)C(=O)N[C@H](C(=O)N[C@@H](CO)C(=O)NCC(=O)N1CCC[C@H]1C(=O)Nc1ccc2c(C)cc(=O)oc2c1)[C@@H](C)O; experiment: Kinetics of fluorogenic substrate cleavage by APCE; assay type: biochemical, human; details: other: pH 7.5, 22 °C, 20 min
DPPIV [7] = target: T1, DPPIV; details: read-out: Ki for DPPIV; cited from earlier work
FAP = details: read-out: Ki for FAP; cited from earlier work
recombinant FAP = details: cited from earlier work

T1 sequence (P27487 whole entry, species assumed): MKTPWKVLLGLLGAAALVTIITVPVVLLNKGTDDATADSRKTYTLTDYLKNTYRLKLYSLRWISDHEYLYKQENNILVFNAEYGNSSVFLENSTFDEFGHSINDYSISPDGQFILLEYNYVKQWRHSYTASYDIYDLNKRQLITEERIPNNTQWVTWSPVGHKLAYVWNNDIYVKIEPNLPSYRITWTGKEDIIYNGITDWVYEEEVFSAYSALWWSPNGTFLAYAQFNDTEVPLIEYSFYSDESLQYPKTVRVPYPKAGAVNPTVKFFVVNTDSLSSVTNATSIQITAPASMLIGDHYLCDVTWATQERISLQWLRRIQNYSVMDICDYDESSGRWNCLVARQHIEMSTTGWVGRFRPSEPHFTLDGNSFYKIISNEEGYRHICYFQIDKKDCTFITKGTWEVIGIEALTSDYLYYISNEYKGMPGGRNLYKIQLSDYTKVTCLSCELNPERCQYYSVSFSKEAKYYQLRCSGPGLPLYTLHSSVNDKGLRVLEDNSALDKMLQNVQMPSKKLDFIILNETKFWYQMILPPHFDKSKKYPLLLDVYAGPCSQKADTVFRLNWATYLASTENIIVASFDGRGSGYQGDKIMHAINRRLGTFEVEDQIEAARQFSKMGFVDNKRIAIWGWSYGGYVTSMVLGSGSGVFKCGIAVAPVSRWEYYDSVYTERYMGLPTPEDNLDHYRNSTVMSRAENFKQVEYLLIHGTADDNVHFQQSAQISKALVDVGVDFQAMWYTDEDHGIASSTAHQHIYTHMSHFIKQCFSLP

Molecule: Cc1cc(=O)oc2cc(NC(=O)[C@@H]3CCCN3C(=O)CN)ccc12 [GP-AMC, Gly-Pro-7-amido-4-methylcoumarin] (H-Gly-Pro-{AMC})
kcat/Km of DPPIV higher than that of APCE (DPPIV [1]): ~30 fold | kcat, DPPIV (DPPIV [1]; pH 7.5, 22 °C, 20 min): 1.985 ± 0.102 s⁻¹ | Km (DPPIV [1]; read-out: Km, DPPIV, pH 7.5, 22 °C, 20 min): 63 ± 6 µM | kcat, APCE (APCE [2]): 0.485 ± 0.0183 s⁻¹ | Km (APCE [2]): 455 ± 42 µM | kcat/Km of APCE lower than the other three substrates (APCE [2]; vs MEPLGRQLTSGP-AMC, MEPLGWQLTSGP-AMC, Z-GP-AMC): 6–51 fold

Molecule: FR-peg-G-pipecolinic acid
inhibitory effect on APCE (APCE [4]): neither of which appeared to have any inhibitory effect

Molecule: APCE (Homo sapiens)
Km [5]: 21 ± 2 µM | kcat [5]: 1.17 ± 0.0383 s⁻¹ | kcat/Km [5]: 55000 M⁻¹ s⁻¹ | Km [6]: 70 ± 6 µM | kcat [6]: 0.922 ± 0.025 s⁻¹ | kcat/Km [6]: 13200 M⁻¹ s⁻¹

Molecule: CC(=O)NCC(=O)N1CCCC1C#N (stereo not drawn) [acetyl-Gly-Pro-nitrile]
Ki (DPPIV [7]): 61 µM | Ki (FAP): 6.8 µM

Molecule: Cc1cc(=O)oc2cc(NC(=O)[C@@H]3CCCN3C(=O)CNC(=O)OCc3ccccc3)ccc12 [Z-GP-AMC, benzyloxycarbonyl- (Z-) Gly-Pro-AMC] (Cbz-Gly-Pro-{AMC})
kcat, APCE (APCE [2]): 0.607 ± 0.02 s⁻¹ | Km (APCE [2]): 90 ± 9 µM | increase in catalytic efficiency of recombinant FAP as opposed to Gly-Pro-AMC (recombinant FAP): ~18 fold

Molecule: NQEQV
inhibitory effect on APCE (APCE [4]): neither of which appeared to have any inhibitory effect

Second part, the molecule after the results:

hydrolysis of inhibitor by APCE (APCE [3]): slowly hydrolyzed
Molecule: CC(C)C[C@H](NC(=O)[C@H](CCC(N)=O)NC(=O)[C@H](CCCNC(=N)N)NC(=O)[C@@H](N)Cc1ccccc1)C(=O)N[C@H](C(=O)N[C@@H](CO)C(=O)NCC(=O)N1CCCC[C@H]1C(=O)N[C@@H](CC(N)=O)C(=O)N[C@@H](CCC(N)=O)C(=O)N[C@@H](CCC(=O)O)C(=O)N[C@@H](CCC(N)=O)C(=O)N[C@H](C(=O)O)C(C)C)[C@@H](C)O [Inhibitor 1, FRQLTSG-pipecolinyl-NQEQV] (H-FRQLTSG[Pip]NQEQV-OH; N-terminus assumed)

change of Ki relative to inhibitor 2 (P7 Arg replaced with Gly) (APCE [4]; printed as Ki reduced): ~4 fold
Molecule: CC(C)[C@H](NC(=O)[C@H](CCC(N)=O)NC(=O)[C@H](CCC(=O)O)NC(=O)[C@H](CCC(N)=O)NC(=O)[C@H](CC(N)=O)NC(=O)[C@@H]1CCCCN1C(=O)CNC(=O)COCCOCCNC(=O)CNC(=O)[C@@H](N)Cc1ccccc1)C(=O)O [Inhibitor 3, FG-peg-G-pipecolinyl-NQEQV] (H-FG[AEEA]G[Pip]NQEQV-OH; N-terminus assumed)

fraction of inhibitor cleaved by APCE (APCE [3]; 1 h incubation, LC/MS): ~6% | hydrolysis of inhibitor by APCE (APCE [3]): slowly hydrolyzed
Molecule: CC(C)[C@H](NC(=O)[C@H](CCC(N)=O)NC(=O)[C@H](CCC(=O)O)NC(=O)[C@H](CCC(N)=O)NC(=O)[C@H](CC(N)=O)NC(=O)[C@@H]1CCCCN1C(=O)CNC(=O)COCCOCCNC(=O)[C@H](CCCNC(=N)N)NC(=O)[C@@H](N)Cc1ccccc1)C(=O)O [Inhibitor 2, FR-peg-G-pipecolinyl-NQEQV] (H-FR[AEEA]G[Pip]NQEQV-OH; N-terminus assumed)

inhibitory effect on APCE (APCE [4]): lacked inhibitory properties
Molecule: N=C(N)NCCC[C@H](NC(=O)[C@@H](N)Cc1ccccc1)C(=O)NCCOCCOCC(=O)NCC(=O)N1CCCC[C@H]1C(N)=O [Inhibitor 11, FR-peg-G-pipecolinamide] (H-FR[AEEA]G[Pip]-NH2; N-terminus assumed)

— article PMC4470291 (Biochemistry, 2009)
